pKi: −log10 of the molar value.

In general, pKi refers to the negative decadic logarithm of the Ki, by convention in mol/L. One may read the T/C as the ratio of treated to control.

Series [1] is described as follows: Toxicity in immunodeficient nude mouse model xenografted with high alert medicated patient derived human GBM1 cells assessed as body weight change at 50 mg/kg,ip QD for 17 days. The conditions noted are these: in vivo, 408 h, time 17 day. Format: organism-based. The essentials: (§1)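 Female athymic nude mice bearing subcutaneous GBM1-HAM PDX fragments (20 mm³); treatment began day 11 post-implant at tumour volumes 75-196 mm³, 10 per group. Compound i.p. daily in cyclodextrin vehicle (17 days alone, 27 days in combination); temozolomide 42 mg/kg p.o. daily for 5 days in PBS/glucose/Tween 80. Calliper volumes three times weekly; body weight and clinical signs monitored.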
For orientation: In xenograft studies the graft and the host belong to different species.

The target in series [2] is T1, Oxysterol-binding protein 1 (Homo sapiens, UniProt P22059).
T1 sequence (P22059 whole entry): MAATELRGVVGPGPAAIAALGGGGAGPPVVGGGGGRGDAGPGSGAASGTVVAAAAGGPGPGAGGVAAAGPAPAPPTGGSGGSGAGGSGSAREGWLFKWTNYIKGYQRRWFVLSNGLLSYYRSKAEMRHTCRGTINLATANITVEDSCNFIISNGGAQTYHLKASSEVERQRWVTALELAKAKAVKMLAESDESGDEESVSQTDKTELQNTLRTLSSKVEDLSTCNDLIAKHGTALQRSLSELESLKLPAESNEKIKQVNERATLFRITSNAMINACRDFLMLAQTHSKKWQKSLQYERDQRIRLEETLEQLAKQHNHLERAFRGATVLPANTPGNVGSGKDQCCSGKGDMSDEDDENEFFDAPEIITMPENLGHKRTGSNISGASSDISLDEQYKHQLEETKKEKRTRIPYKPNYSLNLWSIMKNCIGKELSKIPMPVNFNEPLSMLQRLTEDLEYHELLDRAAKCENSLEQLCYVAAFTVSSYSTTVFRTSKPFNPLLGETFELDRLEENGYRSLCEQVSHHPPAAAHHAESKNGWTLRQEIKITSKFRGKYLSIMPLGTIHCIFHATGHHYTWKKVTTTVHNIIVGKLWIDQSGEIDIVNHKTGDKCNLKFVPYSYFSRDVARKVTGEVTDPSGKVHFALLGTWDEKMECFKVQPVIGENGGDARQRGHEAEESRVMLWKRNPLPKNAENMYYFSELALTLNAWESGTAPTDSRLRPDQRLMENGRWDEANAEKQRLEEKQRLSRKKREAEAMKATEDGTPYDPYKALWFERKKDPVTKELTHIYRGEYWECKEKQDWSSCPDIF
As to the kind of experiment: Inhibition of human C-terminal 6-His tagged OSBP ORD domain (401 to 807 residues) expressed in baculovirus-infected Sf9 cells assessed as reduction in DHE transfer from liposome (Le mimicking ER) to liposome (Lg mimicking golgi) with compound by FRET assay. The essentials:
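Purified human OSBP ORD (401-807, C-terminal 6×His) from baculovirus-infected Sf9 cells, used in a DHE sterol transfer fluorescence assay. Signal corrected for compound fluorescence. Kinetics fitted linearly or by ΔF = ΔFmax(1 − e^−kt) to give apparent k, which was plotted against compound concentration. Ki from a quadratic (tight binders) or hyperbolic equation, three independent experiments.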

Series [3] can be described thus: Toxicity in immunodeficient nude mouse model xenografted with high alert medicated patient derived human GBM1 cells assessed as clinical symptoms at 20 mg/kg,ip QD for 27 days cotreatment with Temozolomide at 42 mg/kg,po QD for 5 days. Format: organism-based. The conditions noted are these: in vivo, 648 h, time 27 day. Summed up:
as §1

For a further series, the target named is mTORC1 (Homo sapiens) (UniProt P42345+Q8N122+Q9BVC4). As to the kind of experiment: Inhibition of mTORC1 signalling in human U-87 MG cells assessed as decrease in S6K phosphorylation at T389 residue at 0.05 to 1 uM incubated for 48 hrs by Western blot analysis. Format: cell-based. Summed up: (§2)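 U-87 MG cells cultured two days, then exposed 48 h to increasing doses. Lysed in RIPA with protease inhibitors; 5 µg protein run on 4-20% SDS gels and transferred to PVDF. Probed for phospho/total AKT, S6, S6K, P62 and LC3, detected by ECL. Band intensities normalized to β-actin.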
mTORC1 (Homo sapiens), sequence (Q8N122 whole entry, looked up, other chains not shown): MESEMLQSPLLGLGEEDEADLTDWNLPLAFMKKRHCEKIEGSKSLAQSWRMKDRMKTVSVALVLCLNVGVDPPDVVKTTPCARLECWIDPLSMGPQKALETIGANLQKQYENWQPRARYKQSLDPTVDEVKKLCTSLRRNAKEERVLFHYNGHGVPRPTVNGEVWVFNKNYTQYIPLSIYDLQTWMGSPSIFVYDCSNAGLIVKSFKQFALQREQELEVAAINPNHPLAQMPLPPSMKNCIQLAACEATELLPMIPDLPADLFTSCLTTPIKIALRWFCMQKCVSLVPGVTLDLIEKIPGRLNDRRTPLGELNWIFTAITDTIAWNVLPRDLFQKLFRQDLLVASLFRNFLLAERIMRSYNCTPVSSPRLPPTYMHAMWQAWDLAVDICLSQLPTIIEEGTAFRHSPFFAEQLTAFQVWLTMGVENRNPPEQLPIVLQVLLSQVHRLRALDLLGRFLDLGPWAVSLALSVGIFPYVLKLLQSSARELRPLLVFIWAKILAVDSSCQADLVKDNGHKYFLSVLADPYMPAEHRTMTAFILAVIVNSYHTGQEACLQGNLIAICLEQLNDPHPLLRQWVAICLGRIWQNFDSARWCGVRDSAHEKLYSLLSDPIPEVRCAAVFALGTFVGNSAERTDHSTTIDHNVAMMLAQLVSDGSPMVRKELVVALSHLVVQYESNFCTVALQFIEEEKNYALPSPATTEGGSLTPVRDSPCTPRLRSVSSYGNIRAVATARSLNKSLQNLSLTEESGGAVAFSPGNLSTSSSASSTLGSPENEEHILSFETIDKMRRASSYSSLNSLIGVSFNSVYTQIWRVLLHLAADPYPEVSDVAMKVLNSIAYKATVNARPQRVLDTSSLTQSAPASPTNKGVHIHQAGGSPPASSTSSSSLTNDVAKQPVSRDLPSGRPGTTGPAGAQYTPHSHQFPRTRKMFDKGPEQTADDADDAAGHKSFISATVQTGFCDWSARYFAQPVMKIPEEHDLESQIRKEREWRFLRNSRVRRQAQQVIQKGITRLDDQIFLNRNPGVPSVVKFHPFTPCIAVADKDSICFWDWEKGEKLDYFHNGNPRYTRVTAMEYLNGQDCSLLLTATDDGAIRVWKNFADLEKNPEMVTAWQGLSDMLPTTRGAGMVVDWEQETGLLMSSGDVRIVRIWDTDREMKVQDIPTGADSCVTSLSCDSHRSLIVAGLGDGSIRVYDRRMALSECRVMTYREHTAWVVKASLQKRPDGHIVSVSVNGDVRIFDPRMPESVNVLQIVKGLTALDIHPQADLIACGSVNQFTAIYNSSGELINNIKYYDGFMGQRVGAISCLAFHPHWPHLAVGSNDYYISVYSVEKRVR
mTORC1 (Homo sapiens), sequence (Q9BVC4 whole entry, looked up, other chains not shown): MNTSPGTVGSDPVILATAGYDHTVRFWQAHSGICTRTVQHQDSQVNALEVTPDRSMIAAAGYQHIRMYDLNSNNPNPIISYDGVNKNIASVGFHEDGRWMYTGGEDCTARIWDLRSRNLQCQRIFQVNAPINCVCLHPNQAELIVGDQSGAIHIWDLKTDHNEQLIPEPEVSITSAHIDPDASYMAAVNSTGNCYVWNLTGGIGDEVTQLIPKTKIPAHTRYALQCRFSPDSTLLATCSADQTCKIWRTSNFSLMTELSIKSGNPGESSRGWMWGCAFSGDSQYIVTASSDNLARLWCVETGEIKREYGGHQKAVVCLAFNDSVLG
A general note: Immunoblotting shows a protein as a band on a membrane.

Series [4] can be described thus: Drug uptake in human hTERT-RPE1 cells assessed as drug co-localization with OSBP perinuclear region of cell incubated for 30 mins by immunofluorescence analysis. Format: ADME, cell-based. The conditions noted are these: tert-rpe1, 0.5 h. Summed up:
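hTERT-RPE-1 cells incubated 30 min with compound, then fixed (4% paraformaldehyde, 0.1% glutaraldehyde, 10 min), quenched with 50 mM NH₄Cl and permeabilized in saponin 0.05%/BSA 0.2%. Immunolabeled for OSBP and TGN-46. Compound imaged directly by UV-adapted widefield fluorescence (excitation 330, emission 410 nm).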

The next series concerns U-87 MG. As to the kind of experiment: Induction of autophagy in human U-87 MG cells assessed as decrease in P62 expression at 0.05 to 1 uM incubated for 48 hrs by Western blot analysis. The conditions noted are these: U-87MG ATCC. Format: functional, cell-based. Summed up: as §2
The nature of series [5]: Toxicity in immunodeficient nude mouse model xenografted with high alert medicated patient derived human GBM1 cells assessed as clinical symptoms at 50 mg/kg,ip QD for 17 days. Format: organism-based. The conditions noted are these: in vivo, 408 h, time 17 day. Summed up:
as §1

A short description of series [6]: Antitumor activity in high alert medicated patient derived human GBM1 cells xenografted in immunodeficient nude mouse model assessed as tumor growth inhibition at 50 mg/kg,ip QD cotreatment with Temozolomide at 42 mg/kg,po QD and measured from 9 to 11 days. Format: functional. Summed up: as §1
Series [7] can be described thus: Toxicity in immunodeficient nude mouse model xenografted with high alert medicated patient derived human GBM1 cells assessed as body weight change at 20 mg/kg,ip QD for 27 days cotreatment with Temozolomide at 42 mg/kg,po QD for 5 days. The conditions noted are these: in vivo, 648 h, time 27 day. Format: organism-based. Summed up: as §1
Series [8] in a line: Antitumor activity in high alert medicated patient derived human GBM1 cells xenografted in immunodeficient nude mouse model assessed as T/C ratio at 20 mg/kg,ip QD cotreatment with Temozolomide at 42 mg/kg,po QD and measured after 11 days. Format: functional. The conditions noted are these: time 11 day. The essentials:
as §1

For the molecule `CC1(C)CCc2c(O)cc(/C=C/c3cc(O)c4c(c3)C[C@@H]3C(C)(C)[C@H](OC=O)CC[C@@]3(C)O4)cc2O1`, the Activity entry was “Non-Toxic” in series [1]; “Non-Toxic” in series [3]; “Dose-Dependent Effect” in the series on U-87 MG; “Non-Toxic” in series [5]; “Non-Toxic” in series [7]. For the same molecule, in series [2], the pKi is 5.97. On mTORC1 (Homo sapiens), the inhibition result was “Dose-Dependent Effect”. For the same molecule, the Drug uptake entry in series [4] is on record as “Active”. Also, in series [6], the TGDI at 50 mg/kg amounted to 2.07%. Moreover, the T/C in series [8] was found to be 49.91%.

Source of the values: ChEMBL document CHEMBL5370602, “Structure-Based Design of a Lead Compound Derived from Natural Schweinfurthins with Antitumor Properties That Target Oxysterol-Binding Protein” (J Med Chem, 2023).
